14 compounds from PubChem BioAssay can be followed below.

For orientation: viability means a read-out of living cells in per cent, often relative to untreated cells. One may read the inhibition as the change of the read-out against control, counted positive when it falls.

Activity calls are given as the source filed them.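 Rule for the calls, unless noted: active = viability at or under a set limit in both replicates, limit being median viability minus 3 SD (cut at about 48% in these data, passing the limit was not always enough); inconclusive = at or under the limit in just one replicate; inactive = at or above the limit in both replicates.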

Test [1] is described as follows: Her2 expression decrease, cell viability multiplex – SKBR3 breast tumor cells, AlphaScreen, ATP viability, primary screen (AID 461;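 active = Her2 level under about 52% in both replicate screens, with viability over 70% of control, limit read from the data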;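 for Her2 level: lower value means less Her2 protein in the cells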;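 for viability: percent of carrier control wells set as 100% viability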). The conditions noted are these: SKBR3 Her2 protein level, 18-24 h, measured here: SKBR3 viability, ATP luminescence, at 10 µM. (In general: Bead proximity is the source of the signal in Alpha formats.)
For test [2], the target named is Receptor tyrosine-protein kinase erbB-2 (Homo sapiens) (UniProt P04626). The description is as above. The conditions noted are these: 18-24 h, at 10 µM, stronger effect = lower value.
Receptor tyrosine-protein kinase erbB-2 (Homo sapiens), sequence (P04626 whole entry, looked up): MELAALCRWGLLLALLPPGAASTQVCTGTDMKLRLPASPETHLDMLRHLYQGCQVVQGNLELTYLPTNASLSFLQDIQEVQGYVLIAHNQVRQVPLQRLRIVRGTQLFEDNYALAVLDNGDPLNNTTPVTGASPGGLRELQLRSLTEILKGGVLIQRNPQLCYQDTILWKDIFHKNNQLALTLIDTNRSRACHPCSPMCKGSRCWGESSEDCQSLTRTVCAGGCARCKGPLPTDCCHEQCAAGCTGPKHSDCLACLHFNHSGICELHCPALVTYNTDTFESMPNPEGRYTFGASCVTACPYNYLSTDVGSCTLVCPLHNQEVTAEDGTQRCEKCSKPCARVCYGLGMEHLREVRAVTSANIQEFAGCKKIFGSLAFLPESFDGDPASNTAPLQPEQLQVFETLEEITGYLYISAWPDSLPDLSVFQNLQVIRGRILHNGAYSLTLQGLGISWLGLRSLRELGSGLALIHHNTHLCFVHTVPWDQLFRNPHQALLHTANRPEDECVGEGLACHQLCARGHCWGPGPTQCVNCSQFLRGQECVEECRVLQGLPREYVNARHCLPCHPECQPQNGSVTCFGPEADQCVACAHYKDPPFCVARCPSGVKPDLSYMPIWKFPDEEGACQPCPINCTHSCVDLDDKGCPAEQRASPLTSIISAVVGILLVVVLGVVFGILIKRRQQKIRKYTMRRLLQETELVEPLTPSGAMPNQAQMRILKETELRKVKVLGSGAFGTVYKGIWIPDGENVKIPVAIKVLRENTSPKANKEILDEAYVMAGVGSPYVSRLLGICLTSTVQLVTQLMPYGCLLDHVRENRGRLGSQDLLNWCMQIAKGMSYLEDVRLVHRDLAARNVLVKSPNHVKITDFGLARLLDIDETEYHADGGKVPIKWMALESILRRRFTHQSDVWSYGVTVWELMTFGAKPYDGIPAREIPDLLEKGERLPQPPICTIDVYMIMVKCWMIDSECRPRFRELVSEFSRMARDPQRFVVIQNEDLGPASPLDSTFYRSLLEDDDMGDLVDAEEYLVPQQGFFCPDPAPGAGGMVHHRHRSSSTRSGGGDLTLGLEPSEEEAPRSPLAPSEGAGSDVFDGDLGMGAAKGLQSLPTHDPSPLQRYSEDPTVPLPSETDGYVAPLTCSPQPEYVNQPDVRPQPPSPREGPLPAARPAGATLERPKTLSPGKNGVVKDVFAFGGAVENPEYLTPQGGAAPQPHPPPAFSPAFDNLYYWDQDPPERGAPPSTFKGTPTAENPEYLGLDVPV
Test [3] can be described thus: reduced viability of SK-BR-3 breast cancer cells – cell-based, 24 h, human, pilot screen (AID 572;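 active = viability at or below 10% of carrier control in both of two separate runs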;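 note: compound exposure lasted between 18 and 24 h rather than exactly 24 h; 100% = carrier-treated control wells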). The note with it: SK-BR-3 viability, CellTiter-Glo luminescence, at 10 µM, stronger effect = lower value.
A short description of test [4]: HUVEC growth inhibition – cell-based, human, primary screen (AID 575;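 active = viability at or below 30% in both replicate assays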;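 note: 100% = median of untreated cell wells with 0.1% DMSO on each plate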). The note with it: HUVEC proliferation, CellTiter-Glo luminescence, 72 h; at 10 µM; stronger effect = lower value. The method, boiled down: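 Assay system: primary human umbilical vein endothelial cells / Buffer or medium: endothelial basal medium with 2% FBS plus growth supplements / Compound dosing: one dose, 10 µM final, 0.1% DMSO / Timing: 72 h treatment at 37 °C / Signal: CTG luminescence / Benchmarks: 32 DMSO-only cell-control wells (high), 32 MePR drug-control wells (low) per plate / Plate: collagen-coated 384-well format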
In general terms: ATP-based viability assays read luminescence as a measure of living cells.

A short description of test [5]: H69AR cell proliferation blockers – human, duplicate replicates, primary screen (AID 580).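 Note: 100% = mean luminescence of untreated wells and 0% = no signal.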 The conditions noted are these: H69AR lung tumor cells viability, ATP luminescence, 72 h; at 10 µM; stronger effect = lower value.
The nature of test [6]: MRP1 drug-resistance reversers in H69AR cells – cell-based, doxorubicin co-treatment, pilot screen (AID 601;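 active = viability loss from added drug above about 55%, and viability with drug at most 40%, in both replicates, limit read from the data, passing the limit was not always enough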). The note with it: CellTiter-Glo, 72 h, at 10 µM; for differential viability (reversal): stronger effect = higher value.
A short description of test [7]: yeast transport mutant growth inhibition pilot in 384-well plates, post-Golgi transport modulator project (AID 636; in the data active = inhibition above about 31%). The conditions noted are these: absorbance 615 nm, about 18 h, stronger effect = higher value.
The nature of test [8]: growth suppression of yeast trafficking mutant, preliminary HTS, modulators of trafficking downstream of Golgi apparatus project, 1536-format plate, OD 615 nm (AID 637; in the data active = inhibition above about 30%). The conditions noted are these: yeast transport mutant growth, absorbance 615 nm, 18 h; stronger effect = higher value.
Setting [9] is: H69AR cells + 2 uM doxorubicin, measured here: viability with 2 uM doxorubicin, stronger effect = lower value.
Setting [10] is: H69AR cells, compound alone cytotoxicity.

Turning to `CCn1c(SCC(=O)N2CCOCC2)nc2c(c1=O)SC(C)C2` (stereo not given), the viability in test [1] was 95%; in test [3], 95% (inactive); in test [4], 97.3% (inactive); in test [5] it was 88% (inactive); in test [6] (setting [9]), 81.7%; in test [6] (setting [10]), 88%. Besides, the Her2 level in test [2] was 112% (inactive). Moreover, the differential viability (reversal) in test [6] (H69AR cells + 2 uM doxorubicin) was 6.23% (inactive). Further, the figures for the inhibition in test [7] and in test [8] were -7.53% (inactive) and -4.92% (inactive), respectively.

As to `O=C1CC(N2CCC(C(=O)N3CCCCC3)CC2)C(=O)N1` (stereo not given), the viability in test [1] was 110%; in test [3], 110% (inactive); in test [4] it was 94.4% (inactive); in test [5] it was 96.9% (inactive); in test [6] (setting [9]), 86.8%; in test [6] (setting [10]) it was 96.9%. Besides, the Her2 level in test [2] was 91.5% (inactive). The differential viability (reversal) in test [6] (H69AR cells + 2 uM doxorubicin) was 10% (inactive). Further, the values for the inhibition in test [7] and in test [8] were -2.63% (inactive) and 3.71% (inactive), respectively.

Turning to `O=C1CS/C(=N\C(=O)N2c3ccccc3Sc3ccccc32)N1`, the viability is 102% in test [1]; 102% (inactive) in test [3]; 94% (inactive) in test [4]; 105% (inactive) in test [5]; 90.2% in test [6] (setting [9]); 105% in test [6] (setting [10]). Also, the Her2 level in test [2] was 98.5% (inactive). In test [6] (H69AR cells + 2 uM doxorubicin), the differential viability (reversal) was 14.4% (inactive). Further, the inhibition in test [7] was -7.07% (inactive); in test [8], 1.29% (inactive).

Turning to `COc1ccc(OC)c(NC(=O)CSc2nc3ccccc3c(=O)n2CCNC(C)=O)c1`, the viability in test [1] is 118%; in test [3], 118% (inactive); in test [4], 95.4% (inactive); in test [5], 80.7% (inactive); in test [6] (setting [9]), 16.6%; in test [6] (setting [10]), 80.7%. For the same compound, the Her2 level in test [2] is 108% (inactive). For the same compound, in test [6] (H69AR cells + 2 uM doxorubicin), the differential viability (reversal) was 64.1% (active). Besides, the inhibition was -1.58% (inactive) in test [7] and 0.32% (inactive) in test [8].

As for `CCOC(=O)CN1C(=O)C2(OCCCO2)c2ccccc21`, the viability in test [1] is 99%; in test [3], 99% (inactive); in test [4], 99.7% (inactive); in test [5] it was 101% (inactive); in test [6] (setting [9]), 89.7%; in test [6] (setting [10]) it was 101%. In addition, the Her2 level in test [2] was 109% (inactive). For the same compound, the differential viability (reversal) in test [6] (H69AR cells + 2 uM doxorubicin) is 11.1% (inactive). Also, the results for the inhibition in test [7] and in test [8] were -7.66% (inactive) and -11% (inactive), respectively.

With `O=C(Nc1ccccc1N1CCCCC1)c1ncoc1-c1ccc(F)cc1`, the viability was 115% in test [1]; 115% (inactive) in test [3]; 78.1% (inactive) in test [4]; 84.6% (inactive) in test [5]; 85.8% in test [6] (setting [9]); 84.6% in test [6] (setting [10]). For the same compound, the Her2 level in test [2] was 109% (inactive). For the same compound, the differential viability (reversal) in test [6] (H69AR cells + 2 uM doxorubicin) is -1.2% (inactive). Further, the inhibition in test [7] is -3.47% (inactive); in test [8], -2.86% (inactive).

As for `CC1=C(C#N)C(=O)NC(C)(C)C1`, the viability in test [1] was 114%; in test [3], 114% (inactive); in test [4], 91.8% (inactive); in test [5], 89.3% (inactive); in test [6] (setting [9]) it was 86.3%; in test [6] (setting [10]), 89.3%. Also, the Her2 level in test [2] is 102% (inactive). Moreover, the differential viability (reversal) in test [6] (H69AR cells + 2 uM doxorubicin) is 3.02% (inactive). The inhibition in test [7] is -6% (inactive); in test [8], 1.8% (inactive).

In the case of `Cc1ccc(-c2nnn(CC(=O)N(Cc3cccs3)C(C(=O)NC(C)(C)C)c3ccc(C)o3)n2)o1` (stereo not given), the viability was 86.5% in test [1]; 86.5% (inactive) in test [3]; 93.4% (inactive) in test [4]; 79% (inactive) in test [5]; 75.7% in test [6] (setting [9]); 79% in test [6] (setting [10]). Besides, the Her2 level in test [2] was 96.5% (inactive). Moreover, the differential viability (reversal) in test [6] (H69AR cells + 2 uM doxorubicin) was 3.37% (inactive). The inhibition in test [7] is -0.77% (inactive); in test [8] it was -5.67% (inactive).

Take `N#Cc1ccc(COC(=O)Cn2nnc(-c3ccccc3)n2)cc1`: the viability in test [1] is 111%; in test [3], 111% (inactive); in test [4], 89.5% (inactive); in test [5], 70.7% (inactive); in test [6] (setting [9]) it was 64.1%; in test [6] (setting [10]), 70.7%. For the same compound, in test [2], the Her2 level is 96% (inactive). The differential viability (reversal) in test [6] (H69AR cells + 2 uM doxorubicin) is 6.57% (inactive). The inhibition was -3.12% (inactive) in test [7] and -0.95% (inactive) in test [8].

With `CCCC(=O)Nc1ccc2oc(-c3cccnc3)nc2c1`, the viability is 109% in test [1]; 109% (inactive) in test [3]; 93.6% (inactive) in test [4]; 88.5% (inactive) in test [5]; 96% in test [6] (setting [9]); 88.5% in test [6] (setting [10]). Besides, in test [2], the Her2 level was 94% (inactive). Besides, in test [6] (H69AR cells + 2 uM doxorubicin), the differential viability (reversal) is -7.42% (inactive). For the same compound, the figures for the inhibition in test [7] and in test [8] were -4% (inactive) and 10% (inactive), respectively.

Turning to `CCC(CO)Nc1ncnc2c1cnn2-c1ccc(Cl)cc1` (stereo not given), the viability in test [1] is 94.5%; in test [3], 94.5% (inactive); in test [4], 91.7% (inactive); in test [5], 93.7% (inactive); in test [6] (setting [9]), 80.2%; in test [6] (setting [10]) it was 93.7%. In addition, the Her2 level in test [2] was 126% (inactive). Besides, the differential viability (reversal) in test [6] (H69AR cells + 2 uM doxorubicin) is 13.5% (inactive). For the same compound, the inhibition in test [7] was -5.73% (inactive); in test [8], -5% (inactive).

For `Nc1nonc1-c1noc(CCCCCN2C(=O)c3ccccc3C2=O)n1`, the viability in test [1] is 102%; in test [3] it was 102% (inactive); in test [4] it was 108% (inactive); in test [5], 105% (inactive); in test [6] (setting [9]), 97.6%; in test [6] (setting [10]) it was 105%. Moreover, in test [2], the Her2 level was 102% (inactive). In addition, in test [6] (H69AR cells + 2 uM doxorubicin), the differential viability (reversal) is 7.63% (inactive). Besides, the inhibition was -4.4% (inactive) in test [7] and -6.61% (inactive) in test [8].

For `Cc1ccccc1CS(=O)(=O)Cc1ccc(C(=O)NCCCN2CCOCC2)o1`, the viability is 77% in test [1]; 77% (inactive) in test [3]; 104% (inactive) in test [4]; 98.2% (inactive) in test [5]; 95.1% in test [6] (setting [9]); 98.2% in test [6] (setting [10]). Further, in test [2], the Her2 level was 97% (inactive). In test [6] (H69AR cells + 2 uM doxorubicin), the differential viability (reversal) is 3.12% (inactive). The inhibition in test [7] is -0.39% (inactive); in test [8], -6.13% (inactive).

Turning to `CCCc1nn(CCc2ccccn2)c(N)c1CC`, the viability in test [1] is 114%; in test [3], 114% (inactive); in test [4], 89.4% (inactive); in test [5] it was 96.5% (inactive); in test [6] (setting [9]) it was 93.5%; in test [6] (setting [10]), 96.5%. For the same compound, in test [2], the Her2 level is 91% (inactive). In addition, the differential viability (reversal) in test [6] (H69AR cells + 2 uM doxorubicin) is 3.08% (inactive). For the same compound, the inhibition in test [7] was -6% (inactive); in test [8] it was 0.66% (inactive).
